Experiments:
[1] = system: streptozotocin-induced diabetic Wistar rats; experiment: serum profile; assay type: in vivo, Wistar albino rats; details: STZ-diabetic rats; for (ALP) IU / (SGOT) IU / (SGPT) IU: serum
How it was run: (§1)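 STZ-diabetic Wistar rats (n = 8 per group) received test compound at 10 or 20 mg/kg p.o., or glibenclamide 500 μg/kg p.o., once daily for 28 days; controls received vehicle. On day 28, rats were anesthetised with pentobarbital sodium (35 mg/kg) and blood was drawn by cardiac puncture. Serum ALP, SGPT, SGOT, LDL, HDL, TG, total cholesterol, creatinine and insulin were measured. Means ± SEM, one-way ANOVA with Dunnett's test.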

[2] = system: streptozotocin-induced diabetic Wistar rats; experiment: lipid profile in streptozotocin-induced diabetes; assay type: in vivo, Wistar albino rats; details: STZ-diabetic rats
How it was run: as §1

α-glucosidase = α-glucosidase (Saccharomyces cerevisiae, UniProt P53341); experiment: α-glucosidase inhibitory activity; assay type: biochemical; details: read-out: glucosidase inhibition IC50 ± SEM; mean ± SEM
Chain of α-glucosidase (P53341 whole entry): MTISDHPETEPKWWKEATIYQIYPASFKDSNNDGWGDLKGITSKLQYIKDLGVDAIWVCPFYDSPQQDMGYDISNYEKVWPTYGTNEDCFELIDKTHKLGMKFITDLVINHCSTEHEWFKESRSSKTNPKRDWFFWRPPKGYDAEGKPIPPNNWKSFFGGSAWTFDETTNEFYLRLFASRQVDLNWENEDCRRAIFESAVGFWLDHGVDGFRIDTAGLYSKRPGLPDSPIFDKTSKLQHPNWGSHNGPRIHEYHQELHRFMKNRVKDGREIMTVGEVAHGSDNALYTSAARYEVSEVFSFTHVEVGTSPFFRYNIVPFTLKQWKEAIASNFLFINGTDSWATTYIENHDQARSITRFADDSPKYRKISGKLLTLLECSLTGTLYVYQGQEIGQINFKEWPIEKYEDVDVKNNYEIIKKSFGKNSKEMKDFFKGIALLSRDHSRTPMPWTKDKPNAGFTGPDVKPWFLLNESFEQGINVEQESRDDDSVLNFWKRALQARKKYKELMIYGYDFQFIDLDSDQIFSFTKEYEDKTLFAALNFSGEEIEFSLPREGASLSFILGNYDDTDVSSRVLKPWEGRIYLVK

Balb/C mice = experiment: acute toxicity study in mice; assay type: in vivo
How it was run: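 Two-phase modified Lorke protocol in Balb/C mice (20–25 g), four per group. Phase 1: control given Tween-80 (2%); other groups received oral test compound at 100, 500 or 1000 mg/kg. Phase 2: oral doses of 1250, 1500 and 2000 mg/kg. Animals observed for the first 24 h, then daily for 2 weeks for diarrhea, convulsions, lethargy, sleeping, salivation and tremors, with mortality monitored.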

[3] = system: streptozotocin-induced diabetic Wistar rats; experiment: antidiabetic activity: blood glucose in STZ-induced diabetes; assay type: in vivo, Wistar albino rats
How it was run: (§2)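 Male Wistar albino rats (170–200 g, 8–10 weeks), fasted overnight, given STZ 50 mg/kg i.p. in 0.1 M citrate buffer, then 10% glucose for 3 days. Tail-vein glucose by glucometer at 72 h; >250 mg/dL counted as diabetic. Body weight and blood glucose on days 1, 7, 14, 21 and 28. Means ± SEM, one-way ANOVA with Dunnett's test.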

[4] = body weight of STZ-induced diabetic rats; assay type: in vivo, Wistar albino rats; details: for body weight, day 1: day 1, in g (unit assumed); for body weight, day 7: day 7, in g (unit assumed); for body weight, day 14: day 14, in g (unit assumed); for body weight, day 21: day 21, in g (unit assumed); for body weight, day 28: day 28, in g (unit assumed)
How it was run: as §2

[5] = system: overnight fasted normal rats; experiment: oral glucose tolerance test; assay type: in vivo, Wistar albino rats; details: OGTT, glucose 3 g/kg oral

## 1-Phenyl-3-(4-(4-(p-tolyl)-2,3-dihydrobenzo[b][1,5]thiazepin-2-yl)phenyl)prop-2-en-1-one [6B]
[1]; 10 mg/kg for 28 days
  insulin level: 0.658 ± 0.31 ng/mL
  serum creatinine: 0.82 ± 0.22 mg/dL
  (ALP) IU: 214.19 ± 4.11 IU
  (SGOT) IU: 25.81 ± 2.16 IU
  (SGPT) IU: 25.90 ± 2.11 IU
[1]; 20 mg/kg for 28 days
  insulin level: 0.667 ± 0.40 ng/mL
  serum creatinine: 0.75 ± 0.30 mg/dL
  (ALP) IU: 204.71 ± 4.13 IU
  (SGOT) IU: 22.31 ± 2.17 IU
  (SGPT) IU: 23.01 ± 2.11 IU
[2]; 10 mg/kg for 28 days
  LDL: 130.21 ± 3.99 mg/dL
  TG: 145.21 ± 4.98 mg/dL
  total CH: 151.07 ± 4.92 mg/dL
[2]; 10 mg/kg for 28 days, 10 mg/kg
  HDL: 44.89 ± 3.01 mg/dL
[2]; 20 mg/kg for 28 days
  LDL: 113.41 ± 4.71 mg/dL
  TG: 116.82 ± 4.41 mg/dL
  total CH: 137.11 ± 3.71 mg/dL
[2]; 20 mg/kg for 28 days, 20 mg/kg
  HDL: 52.07 ± 2.69 mg/dL
α-glucosidase
  IC50: 3.63 ± 0.36 µM
Balb/C mice; maximum oral dose of 2000 mg/kg (b.w.)
  mortality: no mortality
Balb/C mice; oral up to 2000 mg/kg, observed daily for 2 weeks
  toxic effects (diarrhea, convulsions, lethargy, sleeping, salivation, tremor): no toxic effects
[3]; 10 mg/kg p.o. once daily
  blood glucose level, day 1: 381.40 ± 4.30 mg/dL
[3]; 10 mg/kg p.o. once daily, day 7, 10 mg/kg
  blood glucose level, day 7: 280.90 ± 4.66 mg/dL
[3]; 10 mg/kg p.o. once daily, day 14, 10 mg/kg
  blood glucose level, day 14: 205.31 ± 4.01 mg/dL
[3]; 10 mg/kg p.o. once daily, day 21, 10 mg/kg
  blood glucose level, day 21: 150.45 ± 4.92 mg/dL
[3]; 10 mg/kg p.o. once daily, day 28
  blood glucose level, day 28: 135.67 ± 3.89 mg/dL
[3]; 20 mg/kg p.o. once daily
  blood glucose level, day 1: 380.30 ± 4.78 mg/dL
[3]; 20 mg/kg p.o. once daily, day 7, 20 mg/kg
  blood glucose level, day 7: 228.44 ± 5.06 mg/dL
[3]; 20 mg/kg p.o. once daily, day 14, 20 mg/kg
  blood glucose level, day 14: 166.09 ± 4.46 mg/dL
[3]; 20 mg/kg p.o. once daily, day 21, 20 mg/kg
  blood glucose level, day 21: 129.71 ± 4.09 mg/dL
[3]; 20 mg/kg p.o. once daily, day 28, 20 mg/kg
  blood glucose level, day 28: 111.81 ± 4.08 mg/dL
[4]; 10 mg/kg
  body weight, day 1: 190.0 ± 3.98
  body weight, day 7: 182.5 ± 4.19
  body weight, day 14: 187.1 ± 4.88
  body weight, day 21: 183.4 ± 4.60
  body weight, day 28: 180.9 ± 4.23
[4]; 20 mg/kg
  body weight, day 1: 194.1 ± 4.41
  body weight, day 7: 189.3 ± 4.61
  body weight, day 14: 190.3 ± 4.71
  body weight, day 21: 186.7 ± 3.96
  body weight, day 28: 184.3 ± 4.33
[5]; dose 10 mg/kg
  blood glucose level, 0 min: 103.41 ± 4.05 mg/dL
  blood glucose level, 30 min: 125.39 ± 4.10 mg/dL
  blood glucose level, 60 min: 120.41 ± 4.81 mg/dL
  blood glucose level, 90 min: 112.61 ± 4.81 mg/dL
  blood glucose level, 120 min: 114.91 ± 4.59 mg/dL
[5]; dose 20 mg/kg
  blood glucose level, 0 min: 100.93 ± 4.11 mg/dL
  blood glucose level, 30 min: 119.91 ± 4.62 mg/dL
  blood glucose level, 60 min: 121.66 ± 4.31 mg/dL
  blood glucose level, 90 min: 111.22 ± 4.21 mg/dL
  blood glucose level, 120 min: 109.78 ± 5.01 mg/dL

## 2-(3-Methoxy-4-propoxyphenyl)-4-(p-tolyl)-2,3-dihydrobenzo[b][1,5]thiazepine [5B]
α-glucosidase
  IC50: 6.28 ± 0.71 µM

## 2-(4-Butoxy-3-methoxyphenyl)-4-(p-tolyl)-2,3-dihydrobenzo[b][1,5]thiazepine [9B]
α-glucosidase
  IC50: 8.56 ± 0.59 µM

From article PMC9435035 (ACS Omega, 2022)
